Results published in ChEMBL document CHEMBL1152342, “Thiazomycins, thiazolyl peptide antibiotics from Amycolatopsis fastidiosa” (2009).
Converted amounts (≈) assume the structure as drawn.

What was measured:
Assay type in all cases: functional
Enterococcus faecalis [1] = assay: Antibacterial activity against vancomycin, macrolide-resistant, linezolid-sensitive Enterococcus faecalis CL5246 after 20 hrs by twofold serial broth dilution method; conditions: CL5246, 20 h
Summary of the method: (§1)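 MICs by NCCLS (now CLSI) twofold serial broth dilution. Cation-adjusted Mueller Hinton broth was the standard medium, with CAMHB + 2.5% lysed horse blood used for certain strains. Cultures were incubated at 37 °C for 20 h before reading.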

Staphylococcus aureus [2] = assay: Antibacterial activity against methicillin-sensitive Staphylococcus aureus MB2865 after 20 hrs by twofold serial broth dilution method in presence of 50% human serum; conditions: MB2865, 20 h; summary of the method: as §1
Candida albicans = assay: Antifungal activity against Candida albicans MY1055 after 20 hrs by twofold serial broth dilution method; conditions: MY1055, 20 h
Staphylococcus aureus [3] = assay: Antibacterial activity against methicillin-sensitive Staphylococcus aureus MB2865 after 20 hrs by twofold serial broth dilution method; conditions: MB2865, 20 h; summary of the method: as §1
Staphylococcus aureus [4] = assay: Antibacterial activity against macrolide, methicillin-resistant Staphylococcus aureus CL5705 after 20 hrs by twofold serial broth dilution method; conditions: CL5705, 20 h; summary of the method: as §1
Streptococcus pneumoniae [5] = assay: Antibacterial activity against penicillin-resistant Streptococcus pneumoniae CL5771 after 20 hrs by twofold serial broth dilution method; conditions: CL5771, 20 h; summary of the method: as §1
Enterococcus faecium [6] = assay: Antibacterial activity against vancomycin, linezolid-resistant Enterococcus faecium CL5791 after 20 hrs by twofold serial broth dilution method in presence of 50% human serum; conditions: CL5791, 20 h; summary of the method: as §1
[7] = tested on: Staphylococcus haemolyticus; assay: Antibacterial activity against ampicillin-sensitive Staphylococcus haemolyticus CL8544 after 20 hrs by twofold serial broth dilution method; conditions: CL8544, 20 h; summary of the method: as §1
Streptococcus pyogenes = assay: Antibacterial activity against Streptococcus pyogenes CL10440 after 20 hrs by twofold serial broth dilution method; conditions: CL10440, 20 h; summary of the method: as §1
[8] = tested on: Staphylococcus epidermidis; assay: Antibacterial activity against Staphylococcus epidermidis CL8040 after 20 hrs by twofold serial broth dilution method; conditions: CL8040, 20 h; summary of the method: as §1
Enterococcus faecium [9] = assay: Antibacterial activity against vancomycin, linezolid-resistant Enterococcus faecium CL5791 after 20 hrs by twofold serial broth dilution method; conditions: CL5791, 20 h; summary of the method: as §1
Streptococcus pneumoniae [10] = assay: Antibacterial activity against penicillin-sensitive Streptococcus pneumoniae CL8002 after 20 hrs by twofold serial broth dilution method; conditions: CL8002, 20 h; summary of the method: as §1
Enterococcus faecalis [11] = assay: Antibacterial activity against vancomycin-sensitive Enterococcus faecalis CL8516 after 20 hrs by twofold serial broth dilution method; conditions: CL8516, 20 h; summary of the method: as §1
Staphylococcus aureus [12] = assay: Antibacterial activity against macrolide-sensitive, Linezolid, methicillin-resistant Staphylococcus aureus CL5814 after 20 hrs by twofold serial broth dilution method; conditions: CL5814, 20 h; summary of the method: as §1
Staphylococcus aureus [13] = assay: Antibacterial activity against macrolide, imipenem, methicillin-resistant Staphylococcus aureus MB5393 after 20 hrs by twofold serial broth dilution method; conditions: MB5393, 20 h; summary of the method: as §1
Staphylococcus aureus [14] = assay: Antibacterial activity against vancomycin-intermediate, macrolide, methicillin-resistant Staphylococcus aureus CL5706 after 20 hrs by twofold serial broth dilution method; conditions: CL5706, 20 h; summary of the method: as §1

Structure (SMILES) | MIC (Enterococcus faecalis [1]) [µg/mL] | MIC (Staphylococcus aureus [2]) [µg/mL] | MIC (Candida albicans) [µg/mL] | MIC (Staphylococcus aureus [3]) [µg/mL] | MIC (Staphylococcus aureus [4]) [µg/mL] | MIC (Streptococcus pneumoniae [5]) [µg/mL] | MIC (Enterococcus faecium [6]) [µg/mL] | MIC [7] [µg/mL] | MIC (Streptococcus pyogenes) [µg/mL] | MIC [8] [µg/mL] | MIC (Enterococcus faecium [9]) [µg/mL] | MIC (Streptococcus pneumoniae [10]) [µg/mL] | MIC (Enterococcus faecalis [11]) [µg/mL] | MIC (Staphylococcus aureus [12]) [µg/mL] | MIC (Staphylococcus aureus [13]) [µg/mL] | MIC (Staphylococcus aureus [14]) [µg/mL]
CC[C@H]1OC(=O)[C@H](C)[C@@H](O[C@H]2C[C@@](C)(OC)[C@@H](O)[C@H](C)O2)[C@H](C)[C@@H](O[C@@H]2O[C@H](C)C[C@H](N(C)C)[C@H]2O)[C@](C)(O)C[C@@H](C)C(=O)[C@H](C)[C@@H](O)[C@]1(C)O [ERYTHROMYCIN] | 32 (≈ 43.6 µM) | 0.1 | > 32 | 0.1 (≈ 0.136 µM) | > 32 | 2 (≈ 2.73 µM) | > 32 | 1 (≈ 1.36 µM) | ≤ 0.03 | 0.25 (≈ 0.341 µM) | > 32 | 2 (≈ 2.73 µM) | 1 (≈ 1.36 µM) | 1 (≈ 1.36 µM) | > 32 | > 32
CC(=O)NC[C@H]1CN(c2ccc(N3CCOCC3)c(F)c2)C(=O)O1 [LINEZOLID] |  |  | > 32 |  |  |  | > 32 | 2 (≈ 5.93 µM) | 0.5 (≈ 1.48 µM) | 1 (≈ 2.96 µM) | 32 (≈ 94.9 µM) |  |  | > 32 |  | 
C=C(NC(=O)c1csc(-c2nc3c(cc2O)-c2nc(cs2)C(=O)N[C@@H]([C@@H](C)O)C(=O)N/C(=C(\C)OC)c2nc(cs2)C(=O)N[C@@H]2c4nc(cs4)C(=O)N[C@@H](COC(=O)c4[nH]c5cccc6c5c4CO[C@@H]2[C@H](OC)C(=O)OC6)c2nc-3cs2)n1)C(N)=O [THIAZOMYCIN B] | 0.06 (≈ 0.0475 µM) | 0.25 | > 32 | 0.02 (≈ 0.0158 µM) | 0.03 (≈ 0.0237 µM) | 0.004 (≈ 0.00316 µM) | 0.1 | 0.03 (≈ 0.0237 µM) | 0.004 (≈ 0.00316 µM) | 0.03 (≈ 0.0237 µM) | 0.004 (≈ 0.00316 µM) | 0.008 (≈ 0.00633 µM) | 0.1 (≈ 0.0791 µM) | 0.02 (≈ 0.0158 µM) | 0.02 (≈ 0.0158 µM) | 0.03 (≈ 0.0237 µM)
CO/C(C)=C1/NC(=O)[C@H]([C@@H](C)O)NC(=O)c2csc(n2)-c2cc(O)c(-c3nc(C(N)=O)cs3)nc2-c2csc(n2)[C@@H]2COC(=O)c3[nH]c4cccc5c4c3CO[C@H]([C@H](O[C@H]3C[C@](C)(O)[C@H](N(C)C)[C@H](C)O3)C(=O)OC5)[C@H](NC(=O)c3csc1n3)c1nc(cs1)C(=O)N2 [THIAZOMYCIN C] | 0.1 (≈ 0.0739 µM) | 0.1 | > 32 | 0.05 (≈ 0.037 µM) | 0.1 (≈ 0.0739 µM) | 0.006 (≈ 0.00444 µM) | 0.1 | 0.1 (≈ 0.0739 µM) | 0.006 (≈ 0.00444 µM) | 0.1 (≈ 0.0739 µM) | 0.1 (≈ 0.0739 µM) | 0.01 (≈ 0.00739 µM) | > 0.1 | 0.03 (≈ 0.0222 µM) | 0.05 (≈ 0.037 µM) | 0.1 (≈ 0.0739 µM)
C=C(NC(=O)c1csc(-c2nc3c(cc2O)-c2nc(cs2)C(=O)N[C@@H]([C@@H](C)O)C(=O)N/C(=C(\C)OC)c2nc(cs2)C(=O)N[C@@H]2c4nc(cs4)C(=O)N[C@@H](COC(=O)c4[nH]c5cccc6c5c4CO[C@@H]2[C@H](O[C@H]2C[C@](C)(O)[C@@H](O)[C@H](C)O2)C(=O)OC6)c2nc-3cs2)n1)C(N)=O [THIAZOMYCIN D] | 0.1 (≈ 0.0717 µM) | 1 | > 32 | 0.03 (≈ 0.0215 µM) | 0.1 (≈ 0.0717 µM) | 0.03 (≈ 0.0215 µM) | 1 | 0.06 (≈ 0.043 µM) | 0.02 (≈ 0.0143 µM) | 0.03 (≈ 0.0215 µM) | 0.1 (≈ 0.0717 µM) | 0.1 (≈ 0.0717 µM) | 0.1 (≈ 0.0717 µM) | 0.06 (≈ 0.043 µM) | 0.031 (≈ 0.0222 µM) | 0.1 (≈ 0.0717 µM)
C=C(NC(=O)c1csc(-c2nc3c(cc2O)-c2nc(cs2)C(=O)N[C@@H]([C@@H](C)O)C(=O)N/C(=C(\C)OC)c2nc(cs2)C(=O)N[C@@H]([C@H](O)[C@H](O[C@H]2C[C@](C)(O)[C@H](N(C)C)[C@H](C)O2)C(=O)O)c2nc(cs2)C(=O)N[C@@H](CO)c2nc-3cs2)n1)C(N)=O [THIAZOMYCIN E1] |  |  |  | 100 (≈ 79.7 µM) |  |  |  |  |  |  |  | 200 (≈ 159 µM) | > 200 |  |  | 
C=C(NC(=O)c1csc(-c2nc3c(cc2O)-c2nc(cs2)C(=O)N[C@@H]([C@@H](C)O)C(=O)N/C(=C(\C)OC)c2nc(cs2)C(=O)N[C@@H]([C@H](O)[C@H](O)C(=O)O)c2nc(cs2)C(=O)N[C@@H](CO)c2nc-3cs2)n1)C(N)=O [THIAZOMYCIN E2] |  |  |  | > 200 |  |  |  |  |  |  |  | > 200 | > 200 |  |  | 
CO/C(C)=C1/NC(=O)[C@H]([C@@H](C)O)NC(=O)c2csc(n2)-c2cc(O)c(-c3nc(C(N)=O)cs3)nc2-c2csc(n2)[C@H](CO)NC(=O)c2csc(n2)[C@H]([C@H](O)[C@H](O)C(=O)O)NC(=O)c2csc1n2 [THIAZOMYCIN E3] |  |  |  | > 200 |  |  |  |  |  |  |  | 200 (≈ 197 µM) | 200 (≈ 197 µM) |  |  | 
C=C(NC(=O)c1csc(-c2nc3c(cc2O)-c2nc(cs2)C(=O)N[C@@H]([C@@H](C)O)C(=O)N/C(=C(\C)OC)c2nc(cs2)C(=O)N[C@@H]2c4nc(cs4)C(=O)N[C@@H](COC(=O)c4c5c6c(cccc6n4O)COC(=O)[C@@H](O[C@H]4C[C@]6(C)OCN(C)[C@@H]6[C@H](C)O4)[C@H]2OC5)c2nc-3cs2)n1)C(N)=O [THIAZOMYCIN] | 0.01 (≈ 0.00697 µM) | 0.05 | > 32 | 0.006 (≈ 0.00418 µM) | 0.01 (≈ 0.00697 µM) | 0.003 (≈ 0.00209 µM) | 0.01 | 0.02 (≈ 0.0139 µM) | 0.002 (≈ 0.00139 µM) | 0.03 (≈ 0.0209 µM) | 0.002 (≈ 0.00139 µM) | 0.003 (≈ 0.00209 µM) | 0.02 (≈ 0.0139 µM) | 0.01 (≈ 0.00697 µM) | 0.003 (≈ 0.00209 µM) | 0.01 (≈ 0.00697 µM)
